Measurements as given in ChEMBL document CHEMBL1287760, “Optimization of purine-nitrile TbcatB inhibitors for use in vivo and evaluation of efficacy in murine models” (Bioorg Med Chem, 2010).
Values after ≈ are worked out from the molar mass of the structure shown. One block for each compound: values may come before it.

Key:
BJ = assay: Cytotoxicity against human BJ cells after 72 hrs by alamar blue assay; type: cell-based
Trypanosoma brucei = assay: Antitrypanosomal activity against Trypanosoma brucei after 48 hrs; type: functional, organism-based
[1] = Permeability of the compound assessed as ratio of compound in acceptor chamber to amount of compound in donor chamber at pH 7.4 by PAMPA assay; type: ADME
[2] = Chemical stability in phosphate buffered saline at pH 3 after 14 days; type: physicochemical; settings: buffer, pH 3, 336 h
Method in brief: (§1)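 Stability in PBS (pH 3, 5 and 7.4) followed over 14 days for non-metabolic degradation.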

Mus musculus [3] = assay: Stability of the compound in po dosed mouse blood assessed as 3-(2-cyano-6-(3,4-dichlorobenzylamino)-9H-purin-9-yl)propanoic acid level; type: ADME, organism-based; settings: in vivo
Method in brief: (§2)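 Oral gavage of compound suspensions to female Balb/c mice; blood sampled retro-orbitally at 1, 2 and 4 h (one sample per mouse) and by cardiac puncture at 48 h. Parent compound and metabolites measured by UPLC–MS; metabolite identity assigned by MS/MS against a synthesized standard.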

[4] = Therapeutic index, ratio of EC50 for human cells to EC50 for Trypanosoma brucei; settings: human cells versus Trypanosoma brucei, read-out: Ratio EC50
Method in brief: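 Index = EC50 against the most sensitive mammalian line (HEK 293, Hep G2, BJ, Raji) divided by EC50 against T.b. brucei.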

[5] = Half life in CD1 mouse liver microsomes by UPLC-MS analysis; type: ADME, Microsome; settings: CD1, mouse, liver microsomes
Method in brief: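 CD-1 female mouse liver microsomes in 0.1 M potassium phosphate pH 7.4 with EDTA and NADPH-regenerating solutions, 37 °C, shaken. Samples at 0, 0.5, 1 and 2 h quenched with cold acetonitrile containing caffeine internal standard. UPLC–MS (SIR) read-out. Log peak-area ratio versus time gives slope; k = −2.303 × slope, t1/2 = 0.693/k.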

[6] = Chemical stability in phosphate buffered saline at pH 5 after 14 days; type: physicochemical; settings: buffer, pH 5, 336 h; method in brief: as §1
[7] = Half life in CD1 mouse plasma by UPLC-MS analysis; type: ADME, cell-free
Method in brief: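 Half-life in mouse plasma measured at 37 °C.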

[8] = Aqueous solubility of compound in deionized water; type: physicochemical
Method in brief: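 Aqueous solubility measured in deionized water.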

[9] = Chemical stability in phosphate buffered saline at pH 7.4 after 14 days; type: physicochemical; settings: buffer, pH 7.4, 336 h; method in brief: as §1
[10] = Chemical stability in dimethyl sulfoxide at pH 7.4 after 14 days; type: physicochemical; settings: buffer, pH 7.4, 336 h
Method in brief: (§3)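 DMSO stability followed over 14 days for non-metabolic degradation.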

Raji = assay: Cytotoxicity against human Raji cells after 72 hrs by alamar blue assay; type: cell-based
Mus musculus [11] = assay: Stability of the compound in po dosed mouse blood assessed as 3-(2-cyano-6-(3,4-dichlorobenzylamino)-9H-purin-9-yl)propanoic acid level after 4 hrs; type: ADME, organism-based; settings: in vivo; method in brief: as §2
[12] = Permeability of the compound assessed as ratio of compound in acceptor chamber to amount of compound in donor chamber at pH 5 by PAMPA assay; type: ADME
HepG2 = assay: Cytotoxicity against human HepG2 cells after 72 hrs by alamar blue assay; type: cell-based; settings: hepg2, 72 h
[13] = Chemical stability in dimethyl sulfoxide at pH 3 after 14 days; type: physicochemical; settings: buffer, pH 3, 336 h; method in brief: as §3
[14] = Permeability of the compound assessed as ratio of compound in acceptor chamber to amount of compound in donor chamber at pH 3 by PAMPA assay; type: ADME
Mus musculus [15] = assay: Stability of the compound in po dosed mouse blood assessed as 3-(2-cyano-6-(3,4-dichlorobenzylamino)-9H-purin-9-yl)propanoic acid level after 1 hr; type: ADME, organism-based; settings: in vivo; method in brief: as §2
[16] = Toxicity in human erythrocyte assessed as hemolysis at 10 uM after 5 hrs; type: cell-based; settings: erythrocytes, read-out: Activity
Method in brief: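 Human erythrocytes washed three times after spinning whole blood at 1000g for 5 min. Test compound at 10 µM final, 2% hematocrit. PBS negative control; 0.4% saponin dilution series as standard. After centrifugation, supernatant absorbance read at 414 nm and % hemolysis taken from the calibration curve. Triplicate.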

HEK293 = assay: Cytotoxicity against human HEK293 cells after 72 hrs by alamar blue assay; type: cell-based; settings: hek293, 72 h
[17] = Chemical stability in dimethyl sulfoxide at pH 5 after 14 days; type: physicochemical; settings: buffer, pH 5, 336 h; method in brief: as §3
[18] = Inhibition of Trypanosoma brucei cathepsin B expressed in Pichia pastoris

EC50 (Trypanosoma brucei): 1.4 µM
Ratio [1]: 1300
Stability [2]: Stable
Stability (Mus musculus [3]): > 50 µM
half-life [5]: 0.6 h
Stability [6]: Stable
half-life [7]: 5.1 h
solubility [8]: 10.4 µM (≈ 3.92 µg/mL)
Stability [9]: Stable
Stability [10]: Stable
Stability (Mus musculus [11]): Unstable
Ratio [12]: 960
Stability [13]: Stable
Ratio [14]: 1500
Stability (Mus musculus [15]): Unstable
Stability [17]: Stable
Structure (SMILES): N#Cc1nc(NCc2ccc(Cl)c(Cl)c2)c2ncn(CCCO)c2n1
Activity (BJ): Non-toxic
selectivity ratio [4]: > 20
Activity (Raji): Non-toxic
Activity (HepG2): Non-toxic
hemolysis at 5 h, 10 µM [16]: 0.7%
Activity (HEK293): Non-toxic

EC50 (Trypanosoma brucei): 0.5 µM
half-life [5]: 0.74 h
half-life [7]: 247 h
solubility [8]: 0.7 µM (≈ 0.263 µg/mL)
Structure (SMILES): CCCCn1cnc2c(NCc3ccc(Cl)c(Cl)c3)nc(C#N)nc21
selectivity ratio [4]: > 20
hemolysis at 5 h, 10 µM [16]: 0.9%

EC50 (Trypanosoma brucei): > 25 µM
Structure (SMILES): N#Cc1nc(NCc2ccc(Cl)c(Cl)c2)c2ncn(CCC(=O)O)c2n1
IC50 [18]: 2.6 µM
